Reference: ChEMBL document CHEMBL4825688, “Synthesis, biological evaluation and molecular modeling of benzofuran piperidine derivatives as Aβ antiaggregant” (Eur J Med Chem, 2021)
The source made the active and inactive calls. The calls are words filed in the database; no cut-off is given here.

Experiments:
[1] = Antioxidant activity assessed as DPPH radical scavenging activity at 50 uM incubated for 1 hrs under light restrictive condition by UV-microplate reader assay relative to control; type: functional
Outline: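 DPPH stock 56 mM and compound stock 500 mM in anhydrous methanol; compound at 50 µM final with DPPH in methanol. Absorbance read at 517 nm after 30 s shaking, then again after 1 h at room temperature in the dark. Scavenging % = (A control − A sample)/A control ×100.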

[2] = test system: SH-SY5Y; assay: Neuroprotective activity against amyloid beta (25 to 35)-induced cell damage in human SH-SY5Y cells assessed as neuronal viability at 10 uM measured after 24 hrs in presence of amyloid beta (25 to 35) by MTT assay (reference value: 68.66 +/- 0.11 %); type: functional
[3] = biological target: Acetylcholinesterase (Homo sapiens, UniProt P22303); assay: Inhibition of recombinant human AChE using acetylthiocholine iodide as substrate measured after 7 mins by Ellman's method
Chain of Acetylcholinesterase (P22303 whole entry): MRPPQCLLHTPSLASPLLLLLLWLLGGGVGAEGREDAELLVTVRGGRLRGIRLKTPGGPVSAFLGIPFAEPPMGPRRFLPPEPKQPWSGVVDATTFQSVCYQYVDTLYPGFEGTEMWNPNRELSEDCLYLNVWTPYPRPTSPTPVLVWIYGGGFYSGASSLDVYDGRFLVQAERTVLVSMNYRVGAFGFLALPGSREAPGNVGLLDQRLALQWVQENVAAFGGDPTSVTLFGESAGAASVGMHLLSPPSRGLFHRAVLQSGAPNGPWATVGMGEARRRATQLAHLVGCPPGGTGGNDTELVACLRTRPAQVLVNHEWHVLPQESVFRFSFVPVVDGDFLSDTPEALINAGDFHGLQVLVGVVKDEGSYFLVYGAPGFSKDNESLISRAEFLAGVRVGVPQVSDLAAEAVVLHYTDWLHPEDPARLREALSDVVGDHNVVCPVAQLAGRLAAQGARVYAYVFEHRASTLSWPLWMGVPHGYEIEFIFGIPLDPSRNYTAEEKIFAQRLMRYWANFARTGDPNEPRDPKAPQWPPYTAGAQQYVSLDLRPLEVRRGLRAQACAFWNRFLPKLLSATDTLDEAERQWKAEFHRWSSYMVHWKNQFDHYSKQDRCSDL

[4] = Cytotoxicity against human SH-SY5Y cells assessed as cell viability at 10 uM measured after 48 hrs by MTT assay relative to control
[5] = test system: SH-SY5Y; assay: Neuroprotective activity against amyloid beta (25 to 35)-induced cell damage assessed as cell viability in human SH-SY5Y cells by measuring ATP at 10 uM measured after 24 hrs in presence of amyloid beta (25 to 35) by CellTiter-Glo luminescent cell viability assay (reference value: 90.95 +/- 0.82 %); type: functional
[6] = biological target: Cholinesterase (Homo sapiens, UniProt P06276); assay: Inhibition of recombinant human BuChe using S-butyrylthiocholine iodide as substrate measured after 7 mins by Ellman's method
Chain of Cholinesterase (P06276 whole entry): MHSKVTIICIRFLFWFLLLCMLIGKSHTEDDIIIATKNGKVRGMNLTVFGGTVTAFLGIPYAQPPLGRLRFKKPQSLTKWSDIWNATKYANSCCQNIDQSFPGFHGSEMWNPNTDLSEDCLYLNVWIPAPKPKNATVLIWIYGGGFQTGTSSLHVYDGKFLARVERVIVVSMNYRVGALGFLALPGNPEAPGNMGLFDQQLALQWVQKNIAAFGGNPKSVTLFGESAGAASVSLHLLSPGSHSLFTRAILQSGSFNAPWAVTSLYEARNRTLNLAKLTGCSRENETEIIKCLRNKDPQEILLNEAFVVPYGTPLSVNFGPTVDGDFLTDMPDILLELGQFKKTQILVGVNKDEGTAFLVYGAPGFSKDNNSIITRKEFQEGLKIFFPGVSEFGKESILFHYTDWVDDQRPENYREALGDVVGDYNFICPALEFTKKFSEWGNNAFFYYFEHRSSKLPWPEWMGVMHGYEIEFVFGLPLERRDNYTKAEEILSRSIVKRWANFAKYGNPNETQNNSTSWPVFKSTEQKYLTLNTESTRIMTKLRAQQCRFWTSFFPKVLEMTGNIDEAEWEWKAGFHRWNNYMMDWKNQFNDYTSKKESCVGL

[7] = biological target: T1, Amyloid-beta precursor protein (Homo sapiens, UniProt P05067); assay: Inhibition of human amyloid beta (25 to 35) self-induced aggregation at 100 uM after 48 hrs by thioflavin-T fluorescence relative to control
T1 sequence (P05067 whole entry): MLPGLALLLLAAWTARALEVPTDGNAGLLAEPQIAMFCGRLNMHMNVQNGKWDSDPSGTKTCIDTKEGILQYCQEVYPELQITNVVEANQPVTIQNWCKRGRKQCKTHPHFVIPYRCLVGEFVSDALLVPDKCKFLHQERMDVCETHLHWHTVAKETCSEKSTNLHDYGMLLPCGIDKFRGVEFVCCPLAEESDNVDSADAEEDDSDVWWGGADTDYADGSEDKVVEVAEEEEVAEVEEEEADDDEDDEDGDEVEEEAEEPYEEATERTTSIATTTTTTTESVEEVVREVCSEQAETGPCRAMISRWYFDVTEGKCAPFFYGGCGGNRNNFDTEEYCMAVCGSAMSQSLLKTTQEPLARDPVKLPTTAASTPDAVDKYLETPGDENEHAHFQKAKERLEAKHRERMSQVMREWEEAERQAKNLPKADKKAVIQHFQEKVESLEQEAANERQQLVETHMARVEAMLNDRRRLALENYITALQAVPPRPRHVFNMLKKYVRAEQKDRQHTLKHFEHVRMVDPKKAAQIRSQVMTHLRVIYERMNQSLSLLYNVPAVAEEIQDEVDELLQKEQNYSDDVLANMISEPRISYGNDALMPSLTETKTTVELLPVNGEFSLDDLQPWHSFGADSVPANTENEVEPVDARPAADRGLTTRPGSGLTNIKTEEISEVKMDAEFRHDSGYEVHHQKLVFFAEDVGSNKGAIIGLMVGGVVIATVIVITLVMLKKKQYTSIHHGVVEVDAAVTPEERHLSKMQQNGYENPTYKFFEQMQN
Outline: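 Aβ25-35 (10 μM, DMSO stock diluted) incubated with test compound (100 μM) in 0.05 M potassium phosphate buffer (pH 7.4) containing 0.01 M NaCl, 37 °C, 48 h; then ThT (200 μM) in 50 mM glycine-NaOH (pH 8.0) added and fluorescence read. Mean ± SD of three experiments.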

[8] = species on record: Homo sapiens; assay: Selectivity index, ratio of IC50 for human BuChE to IC50 for human AChE
[9] = test system: SH-SY5Y; assay: Neuroprotective activity against amyloid beta (25 to 35)-induced cell damage in human SH-SY5Y cells assessed as LDH release at 10 uM measured after 24 hrs in presence of amyloid beta (25 to 35) by LDH assay (reference value: 364.06 +/- 2.15 %); type: functional
[10] = test system: SH-SY5Y; assay: Neuroprotective activity against amyloid beta (25 to 35)-induced cell damage in human SH-SY5Y cells assessed as viable at 10 uM by annexin-V and propidium iodide staining based flow cytometry analysis assay (reference value: 88.2 %); type: functional
Outline: (§1)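 SH-SY5Y cells exposed to Aβ25-35 (10 µM) ± compounds (10 µM), then trypsinized, washed with PBS and pelleted at 1000 rpm for 3 min. Cells were stained with FITC-Annexin V and PI in binding buffer for 15 min at room temperature and analyzed by flow cytometry (10,000 events). Mean ± SD of three experiments.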

[11] = biological target: T1, Amyloid-beta precursor protein; assay: Inhibition of amyloid beta(25 to 35) (unknown origin) binding to human SH-SY5Y cell plasma membrane at 10 uM measured after 20 mins by UV-vis microplate reader assay; type: cell membranes
Outline: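 SH-SY5Y cells seeded 24 h, then fresh medium with Aβ25-35 (10 µM) ± compounds (10 µM) for 30, 60 and 120 min. After two PBS washes, bound peptide was stained with Congo red in PBS for 20 min and read at 540 nm. Values are % of untreated cells (100%).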

[12] = test system: SH-SY5Y; assay: Neuroprotective activity against amyloid beta (25 to 35)-induced cell damage in human SH-SY5Y cells assessed as necrotic cell at 10 uM by annexin-V and propidium iodide staining based flow cytometry analysis assay (reference value: 0 %); type: functional; outline: as §1
[13] = test system: SH-SY5Y; assay: Neuroprotective activity against amyloid beta (25 to 35)-induced oxidative stress in human SH-SY5Y cells assessed as decrease in intracellular ROS production at 10 uM incubated with amyloid beta (25 to 35) for 24 hrs by DCFH-DA staining-based flow cytometric analysis; type: functional, cell-based
Outline: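 SH-SY5Y (1×10⁶ cells/well) grown 24 h, then exposed to unaggregated Aβ25-35 (10 µM) ± compounds (10 µM) for 24 h at 37 °C. After three PBS washes, cells were loaded with DCFH-DA (10 µM) for 30 min, rinsed, pelleted at 1500 rpm for 5 min, resuspended in PBS and analyzed by flow cytometry (10,000 events). Mean ± SD of three experiments.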

[14] = test system: SH-SY5Y; assay: Neuroprotective activity against amyloid beta (25 to 35)-induced cell damage in human SH-SY5Y cells assessed as early apoptotic cell at 10 uM by annexin-V and propidium iodide staining based flow cytometry analysis assay (reference value: 10.9 %); type: functional; outline: as §1
[15] = test system: SH-SY5Y; assay: Neuroprotective activity against amyloid beta (25 to 35)-induced cell damage in human SH-SY5Y cells assessed as increase in neuronal viability measured after 24 hrs in presence of amyloid beta (25 to 35) by MTT assay; type: functional, cell-based; settings: dose 1-10 µM
[16] = test system: SH-SY5Y; assay: Neuroprotective activity against amyloid beta (25 to 35)-induced cell damage in human SH-SY5Y cells assessed as late apoptotic cell at 10 uM by annexin-V and propidium iodide staining based flow cytometry analysis assay (reference value: 0.890 %); type: functional; outline: as §1

Structure (SMILES)	Activity [1]	Activity [2]	IC50 [3]	viability at 48 h, 10 µM ([4]; SH-SY5Y cells)	IC50 [6]	inhibition [7]	Selectivity Index [8]	further results
COc1cc(/C=C/C(=O)O)ccc1O	50%	–	–	–	–	–	–	–
COc1ccc(OC)c(CN2CCC(c3cc4ccccc4o3)CC2)c1	11.9%	79.09%	23.9 µM	102%	35.5 µM	51.8%	0.04	Activity [5]: 102.53%; Activity [9]: 324.83%
CCc1ccc(CN2CCC(c3cc4ccccc4o3)CC2)cc1	–	–	64.2 µM	–	> 100 µM	19.9%	–	–
COc1cc2c(cc1OC)C(=O)C(CC1CCN(Cc3ccccc3)CC1)C2 (stereo unspecified) [DONEPEZIL]	–	60.82%	–	–	–	–	–	viability at 48 h, 10 µM ([4]; sh-sy5y): 101%
COc1cc(/C=C/C(=O)CC(=O)/C=C/c2ccc(O)c(OC)c2)ccc1O [CURCUMIN]	–	45.95%	–	60%	–	–	–	–
Clc1ccc(CN2CCC(c3cc4ccccc4o3)CC2)cc1	–	–	98.5 µM	–	> 100 µM	24.4%	–	–
c1ccc(CN2CCC(c3cc4ccccc4o3)CC2)cc1	18.2%	88.91%	5.07 µM	105%	54.3 µM	55.4%	10.8	Activity [10]: 97.5%; inhibition (INH) [11]: Active; Activity [12]: 0.03%; Activity [13]: Active; Activity [5]: 101.59%; Activity [14]: 1.08%; Activity [15]: Dose-Dependent Effect; Activity [16]: 0.55%; Activity [9]: 294.64%
COc1ccc(C(=O)c2c(C3CCN(Cc4ccccc4)CC3)oc3ccccc23)cc1	17.6%	75.17%	48.3 µM	107%	52.1 µM	47.4%	1.07	Activity [5]: 100.79%; Activity [9]: 285%
COc1ccc(CN2CCC(c3oc4ccccc4c3C(=O)c3ccc(OC)cc3)CC2)cc1	–	–	59.7 µM	–	59.7 µM	45%	0.99	–
COc1ccc(CN2CCC(c3cc4ccccc4o3)CC2)cc1OC	–	–	52.8 µM	–	64.6 µM	14.7%	1.2	–
Fc1ccc(CN2CCC(c3cc4ccccc4o3)CC2)cc1	10.8%	80.8%	21.3 µM	101%	55.8 µM	57.7%	2.6	Activity [10]: 98.2%; inhibition (INH) [11]: Active; Activity [12]: 1.58%; Activity [13]: Active; Activity [5]: 104.56%; Activity [14]: 1.2%; Activity [15]: Dose-Dependent Effect; Activity [16]: 0.05%; Activity [9]: 287.37%
COc1ccc(CN2CCC(c3cc4ccccc4o3)CC2)cc1	–	–	92.8 µM	–	> 100 µM	8.04%	–	–
Cc1c(C)c2c(c(C)c1O)CCC(C)(C(=O)O)O2 (stereo unspecified)	55.5%	–	–	–	–	–	–	–
COc1ccc(CN2CCC(c3oc4ccccc4c3C(=O)c3ccccc3)CC2)cc1	–	–	97.1 µM	–	62.6 µM	42.2%	0.6	–
c1ccc2oc(C3CCNCC3)cc2c1	–	–	61.2 µM	–	64.4 µM	45.5%	1	–
O=C(c1ccccc1)c1c(C2CCN(Cc3ccccc3)CC2)oc2ccccc12	21.6%	76.06%	41.3 µM	107%	> 100 µM	61.9%	–	Activity [10]: 98.1%; inhibition (INH) [11]: Active; Activity [12]: 0.52%; Activity [13]: Active; Activity [5]: 95.49%; Activity [14]: 0.77%; Activity [16]: 0.65%; Activity [9]: 316.05%
Oc1ccc(/C=C/c2cc(O)cc(O)c2)cc1	45.7%	–	–	–	–	–	–	–
COc1ccc(CN2CCC(c3oc4ccccc4c3C(=O)c3ccccc3)CC2)cc1OC	–	–	45.3 µM	–	> 100 µM	42.9%	–	–
Oc1ccc(CN2CCC(c3cc4ccccc4o3)CC2)cc1	12.2%	–	34.9 µM	96.4%	64.6 µM	48.3%	1.8	–
COc1ccc(OC)c(CN2CCC(c3oc4ccccc4c3C(=O)c3ccc(OC)c(OC)c3)CC2)c1	–	–	55.4 µM	–	66.3 µM	37.4%	1.19	–
COc1ccc(C(=O)c2c(C3CCN(Cc4cc(OC)ccc4OC)CC3)oc3ccccc23)cc1	–	–	61 µM	–	61.7 µM	46%	1.01	–
COc1ccc(CN2CCC(c3oc4ccccc4c3C(=O)c3ccc(OC)c(OC)c3)CC2)cc1OC	–	–	68 µM	–	62.2 µM	54.4%	0.9	–
COc1ccc(OC)c(CN2CCC(c3oc4ccccc4c3C(=O)c3ccccc3)CC2)c1	–	–	58.2 µM	–	33.5 µM	39.4%	0.45	–
